Results collected from several papers.
Compare with care: the assays were run in different laboratories.
ALOX12: Polyunsaturated fatty acid lipoxygenase ALOX12 (ALOX12, Homo sapiens, UniProt P18054)
PAK5: Serine/threonine-protein kinase PAK 5 (PAK5, Homo sapiens, UniProt Q9P286)

`Cn1cc(-c2cccc(N3CCc4c(sc5c4CC(C)(C)C5)C3=O)c2CO)cc(Nc2ccncn2)c1=O` gave an inhibition of 0% (Phosphatidylinositol 4-phosphate 3-kinase C2 domain-containing subunit alpha (PIK3C2A, Homo sapiens, UniProt O00443); enzyme activity, inhibitor; 1 µM).
`COc1cc(Nc2ncc(F)c(Nc3ccc4c(n3)NC(=O)C(C)(C)O4)n2)cc(OC)c1OC` gave an inhibition of 100% (Serine/threonine-protein kinase PLK4 (PLK4, Homo sapiens, UniProt O00444); binding; 10 µM).
`Cn1cc(-c2cc(F)cc(N3CCn4c(cc5c4CCCC5)C3=O)c2CO)cc(Nc2ccc(N3CCN(C4COC4)CC3)cn2)c1=O` has an inhibition of -1% (Phosphatidylinositol 3-kinase catalytic subunit type 3 (PIK3C3, Homo sapiens, UniProt Q8NEB9); enzyme activity, inhibitor; 0.1 µM).
`CCCCCc1cc(O)c2c(c1)OC(C)(CCC=C(C)C)C=C2` (stereo not drawn) has a remaining activity of 122% (ALOX12; enzyme activity in cells, inhibitor; PMNL; 10 µM).
The ΔTm of `CCN(CC)CCCC[C@H](NC(=O)[C@H](CC(C)C)NC(=O)[C@H](C)NC(=O)[C@H](Cc1ccccc1)NC(=O)c1ccc(C(C)(C)C)cc1)C(=O)N[C@@H](CO)C(=O)OC` is reported as 0.49 °C (Bromodomain-containing protein 1, bromodomain (BRD1, Homo sapiens, UniProt O95696); thermal stability, DSF; 25 µM).
With `COc1ncccc1-c1cnn2ccc(N3CCN(C(=O)OC(C)C)CC3)nc12` the remaining binding was 98% (Mitogen-activated protein kinase kinase kinase 13 (MAP3K13, Homo sapiens, UniProt O43283); binding, competition with immobilised ligand; 1 µM).
With `Cc1nn(C)cc1-c1nc2c(N3CCN(Cc4ccc(Cl)cc4)CC3)c(Cl)cnc2[nH]1` the remaining binding was 100% (Rhodopsin kinase GRK1 (GRK1, Homo sapiens, UniProt Q15835); binding, competition with immobilised ligand; 1 µM).
`CC[C@H](C)[C@@H](C(=O)O[C@@H](CC(C)C)C(=O)N[C@@H](CC(C)C)C(=O)N[C@@H](C)/C=C/C(=O)N1C(=O)C=C(OC)[C@@H]1C)N(C)C` has a kinact/KI of 7030 M⁻¹ s⁻¹ (Falcipain-3 (FP3, Plasmodium falciparum 3D7, UniProt Q8IIL0); enzyme activity, inhibitor, fluorescence; pH 6).
For `C#Cc1n[nH]c2c(-c3cn([C@@H](C)c4ccccc4)c(=O)[nH]c3=O)cc(F)cc12`, the inhibition was 4.5% (PAK5; enzyme activity, inhibitor; 0.1 µM).
For `Nc1ncc(-c2nc(N3CCOCC3)nc(N3CCOCC3)n2)c(C(F)F)n1`, the remaining activity was 39.1% (cGMP-inhibited 3',5'-cyclic phosphodiesterase 3A (PDE3A, Homo sapiens, UniProt Q14432); enzyme activity, inhibitor; 10 µM).
The inhibition of `C#Cc1n[nH]c2c(-c3cn([C@@H](C)c4ccccn4)c(=O)[nH]c3=O)cc(F)cc12` is reported as 5.1% (PAK5; enzyme activity, inhibitor; 0.1 µM).
`C=C(C)[C@@H]1CCC(C)=C[C@H]1c1c(O)cc(CCC)cc1O` has a remaining activity of 110% (ALOX12; enzyme activity in cells, inhibitor; PMNL; 10 µM).
